According to ChEMBL document CHEMBL4257556, “Novel 1,3,4-thiadiazole-chalcone hybrids containing catechol moiety: synthesis, antioxidant activity, cytotoxicity and DNA interaction studies” (Medchemcomm, 2018):
The source made the active and inactive calls. The rule behind the calls is not given here.

What was measured:
[1] = Antioxidant activity assessed as DPPH free radical scavenging activity after 30 mins; assay type: functional
Summary of the method: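 DPPH (0.05 mM in methanol) mixed with equal volume of compound (DMSO solution diluted in methanol), kept in dark at room temperature 30 min; absorbance at 517 nm, methanol control, ascorbic acid positive control. IC50 = concentration giving 50% of maximum scavenging; mean ± SD of independent triplicate experiments.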

HL-60 = test: Cytotoxicity against human HL60 cells assessed as decrease in cell survival after 72 hrs by MTT assay; assay type: functional, cell-based; settings: HL-60, 72 h
Summary of the method: (§1)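 HeLa (2000/well), A549 and MRC-5 (5000/well) seeded 20 h before treatment; HL-60 (7000/well) 2 h before. Five concentrations (6.25–100 μM or 3.125–50 μM) from 5 mM DMSO stocks, final DMSO ≤1%, 72 h; survival by MTT. Cisplatin positive control; three independent experiments in triplicate.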

A549 = test: Cytotoxicity against human A549 cells assessed as decrease in cell survival after 72 hrs by MTT assay; assay type: functional, cell-based; settings: A549, 72 h; summary of the method: as §1
HeLa [2] = test: Cytotoxicity against human HeLa cells assessed as decrease in cell survival after 72 hrs by MTT assay; assay type: functional, cell-based; summary of the method: as §1
MRC5 [3] = test: Cytotoxicity against human MRC5 cells assessed as decrease in cell survival after 72 hrs by MTT assay; assay type: cell-based; settings: MRC5, 72 h; summary of the method: as §1
Calf thymus DNA [4] = test: Binding affinity to calf thymus DNA after 90 mins by spectroscopic titration method; assay type: nucleic-acid assay; settings: Bos taurus
Summary of the method: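 Compound fixed at 40 μM titrated with CT-DNA (2.2–13 × 10–5 M) in 40 mM bicarbonate pH 8.4 after 90 min at 37 °C; absorbance at 259 nm per DNA level. Kb from slope/intercept ratio of [DNA]/(εa–εf) versus [DNA] plot; triplicate assays.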

DNA [5] = test: Reversal of Fe2+-induced Escherichia coli pUC19 DNA cleavage at 1:2 compound to Fe2+ mole ratio after 90 mins by agarose gel electrophoresis method; assay type: functional
Summary of the method: (§2)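 Compound (4 μL of 2 mM) preincubated with FeSO4 (1 or 2 μL of 8 mM; compound:Fe 1:1 or 1:2) in bicarbonate buffer 60 min at 37 °C, then pUC19 added for another 90 min; products resolved on 1% agarose gel, ethidium bromide stained.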

MRC5 [6] = test: Induction of DNA damage in human MRC5 cells assessed as formation of DNA breaks at 25 uM after 24 hrs by comet assay relative to control; assay type: functional
Summary of the method: (§3)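 MRC-5 cells exposed 24 h to 3.125–25 μM compound; DNA damage scored as % tail DNA (tail intensity) by comet assay. PBS negative control; H2O2 50 μM 5 min in-gel positive control. Triplicate, repeated twice; mean ± SD.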

HeLa [7] = test: Cell cycle arrest in human HeLa cells assessed as accumulation at sub-G1 phase at 2 times IC50 after 24 hrs in presence of caspase-9 inhibitor Z-LEHD-FMK by propidium iodide-staining based flow cytometric method; assay type: functional
Summary of the method: (§4)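 HeLa cells pretreated 2 h with 40 μM peptide caspase inhibitor (Z-DEVD-FMK caspase-3, Z-IETD-FMK caspase-8 or Z-LEHD-FMK caspase-9), then exposed to 2×IC50 compound; subG1 fraction by propidium iodide flow cytometry, compared with samples lacking inhibitor.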

HeLa [8] = test: Upregulation of miR-206 expression in human HeLa cells at 10 uM after 24 hrs by RT-qPCR method; assay type: functional, cell-based
HeLa [9] = test: Cell cycle arrest in human HeLa cells assessed as decrease in cell levels at G1 phase at 2 times IC50 after 24 hrs by propidium iodide staining-based flow cytometric method; assay type: functional
Summary of the method: (§5)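 HeLa cells treated 24 h at IC50 or 2×IC50 (from 72 h assay), fixed in 70% ethanol, stored at –20 °C ≥1 week, RNase A 30 min 37 °C, propidium iodide stained; flow cytometry, 10 000 gated events. Mean ± SD of three independent experiments; one-way ANOVA with Dunnett's post-test, p < 0.05.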

MRC5 [10] = test: Induction of DNA damage in human MRC5 cells assessed as formation of DNA breaks after 24 hrs by comet assay; assay type: functional, cell-based; summary of the method: as §3
HeLa [11] = test: Downregulation of VEGFA gene expression in human HeLa cells at 10 uM after 24 hrs by RT-qPCR method; assay type: functional, cell-based
HeLa [12] = test: Cell cycle arrest in human HeLa cells assessed as accumulation at sub-G1 phase at 2 times IC50 after 24 hrs in presence of caspase-8 inhibitor Z-IETD-FMK by propidium iodide-staining based flow cytometric method; assay type: functional; summary of the method: as §4
Calf thymus DNA [13] = test: Displacement of Hoechst 33258 from calf thymus DNA assessed as fluorescence intensity of compound-DNA complex at 22 uM by fluorescence spectrophotometric analysis relative to control; assay type: nucleic-acid assay; settings: Bos taurus
Summary of the method: (§6)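 CT-DNA 100 μM (per phosphate) in 40 mM bicarbonate pH 8.4 pretreated 20 min with Hoechst 33258 (28 μM final), then compound added stepwise. Excitation 350 nm, emission 390–550 nm, read at 444 nm, 10 nm slits; H–DNA as control. Quenching constant K by Stern–Volmer, I0/I versus r = [compound]/[DNA]; triplicate.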

DNA [14] = test: Induction of Escherichia coli pUC19 DNA cleavage after 90 mins by agarose gel electrophoresis method; assay type: nucleic-acid assay
Summary of the method: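 Plasmid pUC19 (from E. coli XL1 blue; 460 ng, 12 nM) incubated with compound (0.05–0.4 mM; from 2 mM DMSO stock) in 20 μL 40 mM bicarbonate pH 8.4 at 37 °C for 90 min; 1% agarose gel in TAE at 80 V, ethidium bromide staining, UV at 312 nm; supercoiled/nicked/linear forms scored.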

HeLa [15] = test: Cell cycle arrest in human HeLa cells assessed as accumulation at sub-G1 phase at IC50 and 2 times IC50 after 24 hrs by propidium iodide staining-based flow cytometric method; assay type: functional; summary of the method: as §5
HeLa [16] = test: Downregulation of TIMP3 gene expression in human HeLa cells at 10 uM after 24 hrs by RT-qPCR method; assay type: functional, cell-based
HeLa [17] = test: Cell cycle arrest in human HeLa cells assessed as accumulation at G2/M phase at 2 times IC50 after 24 hrs by propidium iodide staining-based flow cytometric method; assay type: functional; summary of the method: as §5
HeLa [18] = test: Downregulation of miR-133b expression in human HeLa cells at 10 uM after 24 hrs by RT-qPCR method; assay type: functional, cell-based
HeLa [19] = test: Prooxidant activity in human HeLa cells assessed as increase in H2O2-induced reactive oxygen species at 10 uM preincubated for 24 hrs followed by H2O2 addition and measured after 30 mins by dichlorofluorescein dye-based flow cytometric method; assay type: functional, cell-based
Summary of the method: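 HeLa cells pretreated 24 h with 10 μM compound, washed, loaded with 30 μM DCFH-DA in PBS 45 min at 37 °C. One portion read directly (endogenous ROS); other portion exposed to 10 mM H2O2 30 min at 37 °C. DCF green fluorescence by flow cytometry, 20 000 events per sample; mean ± SD of two independent experiments.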

HeLa [20] = test: Cell cycle arrest in human HeLa cells assessed as accumulation at sub-G1 phase at 2 times IC50 after 24 hrs in presence of caspase-3 inhibitor Z-DEVD-FMK by propidium iodide-staining based flow cytometric method; assay type: functional; summary of the method: as §4
Calf thymus DNA [21] = test: Binding affinity to calf thymus DNA at 10 to 40 uM after 90 mins by UV/visible spectrophotometric analysis; assay type: nucleic-acid assay; settings: Bos taurus
Summary of the method: (§7)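 CT-DNA stock in 10 mM Tris-HCl pH 7.9 (A260/A280 1.89–2.01; concentration from ε260 6600 M–1 cm–1). Compound (10, 20 or 40 μM) plus CT-DNA (95 μM) in 40 mM bicarbonate pH 8.4, 37 °C 90 min; spectra 200–800 nm. Hyper/hypochromism at 259 nm from bound versus summed free compound and DNA extinction; triplicate.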

Calf thymus DNA [22] = test: Binding affinity to calf thymus DNA assessed as hyperchromism at 10 to 20 uM after 90 mins by UV/visible spectrophotometric analysis; assay type: nucleic-acid assay; settings: Bos taurus; summary of the method: as §7
HeLa [23] = test: Downregulation of miR-155 expression in human HeLa cells at 10 uM after 24 hrs by RT-qPCR method; assay type: functional, cell-based
HeLa [24] = test: Upregulation of MMP9 gene expression in human HeLa cells at 10 uM after 24 hrs by RT-qPCR method; assay type: functional, cell-based
EA.hy 926 = test: Antiangiogenic activity in human EAhy926 cells assessed as inhibition of tubular structures formation at IC20 after 20 hrs by inverted phase-contrast microscopic method; assay type: functional, cell-based
DNA [25] = test: Reversal of Fe2+-induced Escherichia coli pUC19 DNA cleavage at 1:1 compound to Fe2+ mole ratio after 90 mins by agarose gel electrophoresis method; assay type: functional; summary of the method: as §2
Calf thymus DNA [26] = test: Displacement of Hoechst 33258 from calf thymus DNA assessed as quenching constant by fluorescence spectrophotometric analysis; assay type: nucleic-acid assay; settings: Bos taurus; summary of the method: as §6
HeLa [27] = test: Downregulation of miR-21 expression in human HeLa cells at 10 uM after 24 hrs by RT-qPCR method; assay type: functional, cell-based
HeLa [28] = test: Downregulation of MMP2 gene expression in human HeLa cells at 10 uM after 24 hrs by RT-qPCR method; assay type: functional, cell-based
Calf thymus DNA [29] = test: Binding affinity to calf thymus DNA assessed as hypochromism at 10 to 20 uM after 90 mins by UV/visible spectrophotometric analysis; assay type: nucleic-acid assay; settings: Bos taurus; summary of the method: as §7

Structure (SMILES) | IC50 [1] | IC50 (HL-60) | IC50 (A549) | IC50 (HeLa [2]) | IC50 (MRC5 [3]) | Kb (Calf thymus DNA [4]) | Activity (DNA [5]) | Activity (MRC5 [6]) | Activity (HeLa [7]) | Activity (HeLa [8]) | Activity (MRC5 [10]) | Activity (HeLa [11]) | Activity (HeLa [12]) | Activity (Calf thymus DNA [13]) | Activity (DNA [14]) | Activity (HeLa [15]) | Activity (HeLa [16]) | Activity (HeLa [17]) | Activity (HeLa [18]) | Activity (HeLa [19]) | further results
Cc1ccc(C(=O)/C=C/c2ccc(C(=O)Nc3nnc(-c4ccc(O)c(O)c4)s3)cc2)cc1 | 11.8 µM | 8.44 µM | 26.4 µM | 11.2 µM | 33.7 µM |  |  |  |  |  |  |  |  |  |  |  |  |  |  |  | 
O=C(/C=C/c1ccc(C(=O)Nc2nnc(-c3ccc(O)c(O)c3)s2)cc1)c1ccc(Br)cc1 | 18 µM | 9.74 µM | 87.7 µM | 40.2 µM | 38.2 µM |  |  |  |  |  |  |  |  |  |  |  |  |  |  |  | 
O=C(Nc1nnc(-c2ccc(O)c(O)c2)s1)c1ccc(/C=C/C(=O)c2cccs2)cc1 | 11.1 µM | 15.7 µM | 47.9 µM | 12.7 µM | 68.5 µM | 1.01 ×10³ /M | Active | 25% | inactive | inactive | Dose-dependent effect | Active | inactive | 51% | inactive | Active | Active | Active | Active | inactive | Activity (HeLa [9]): Active; Activity (HeLa [20]): inactive; Activity (Calf thymus DNA [21]): Active; Activity (Calf thymus DNA [22]): Active; Activity (HeLa [23]): Active; Activity (HeLa [24]): Active; inhibition (EA.hy 926): Active; Activity (DNA [25]): Active; K (Calf thymus DNA [26]): 4.66; Activity (HeLa [27]): Active; Activity (HeLa [28]): Active
COc1cccc(C(=O)/C=C/c2ccc(C(=O)Nc3nnc(-c4ccc(O)c(O)c4)s3)cc2)c1 | 10.3 µM | 9.92 µM | 92.1 µM | 9.98 µM | 42.5 µM | 0.71 ×10³ /M | Active | 20% | inactive | Active | Dose-dependent effect | Active | inactive | 55% | inactive | Active | Active | Active | Active | Active | Activity (HeLa [20]): inactive; Activity (Calf thymus DNA [21]): Active; Activity (HeLa [23]): Active; Activity (HeLa [24]): Active; inhibition (EA.hy 926): Active; Activity (DNA [25]): Active; Activity (Calf thymus DNA [29]): 2.4%; K (Calf thymus DNA [26]): 3.95; Activity (HeLa [27]): inactive; Activity (HeLa [28]): Active
O=C(/C=C/c1ccc(C(=O)Nc2nnc(-c3ccc(O)c(O)c3)s2)cc1)c1ccc(F)cc1 | 17.8 µM | 10.6 µM | 89.3 µM | 17.8 µM | 45.8 µM |  |  |  |  |  |  |  |  |  |  |  |  |  |  |  | 
O=C(Nc1nnc(-c2ccc(O)c(O)c2)s1)c1ccc(/C=C/C(=O)c2cccc3cc4ccccc4cc23)cc1 | 13.5 µM | 6.92 µM | 23.2 µM | 11 µM | 21.2 µM |  |  |  |  |  |  |  |  |  |  |  |  |  |  |  | 
